As usually defined, the viability is a read-out of living cells in per cent, often relative to untreated cells. By inhibition is commonly meant the drop in the measured response relative to a control, in per cent.

The structures appear in SMILES notation. The source made the active and inactive calls.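 How the source made its calls, unless noted: active means viability loss from added drug above about 55%, and viability with drug at most 40%, in both replicates (limit read from the data, passing the limit was not always enough); inconclusive means both conditions met in only one replicate; inactive means neither replicate meets both conditions.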

The text below walks through data of PubChem BioAssay.

A short description of test [1]: reduced viability of SK-BR-3 breast cancer cells – cell-based, 24 h, human, pilot screen (AID 572;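 active means viability at or below 10% of carrier control in both of two separate runs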;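 further: compound exposure lasted between 18 and 24 h rather than exactly 24 h; 100% = carrier-treated control wells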). The note with it: SK-BR-3 viability, CellTiter-Glo luminescence, at 10 µM, stronger effect = lower value.
Test [2] in a line: HUVEC growth inhibition – cell-based, human, primary screen (AID 575;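 active means viability at or below 30% in both replicate assays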;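 further: 100% = median of untreated cell wells with 0.1% DMSO on each plate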). The note with it: HUVEC proliferation, CellTiter-Glo luminescence, 72 h; at 10 µM; stronger effect = lower value. The method in brief:
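System: primary human umbilical vein endothelial cells; Quantity: 1250 endothelial cells in each well; Buffer or medium: supplemented EBM, 2% fetal bovine serum; Doses: one dose, 10 µM final, 0.1% DMSO; Incubation: 72 h compound incubation; Technique: ATP-based CellTiter-Glo luminescent read; Evaluation: percent of median DMSO-control luminescence; Controls: vehicle and MePR control wells.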
(In general: Cellular ATP, detected with luciferase, serves as a proxy for viable cell number.)

Test [3] can be described thus: H69AR cell proliferation blockers – human, duplicate replicates, primary screen (AID 580;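 active means viability at or under a set limit in both replicates, limit being median viability minus 3 SD, cut at about 48% in these data, passing the limit was not always enough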;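 further: 100% = mean luminescence of untreated wells and 0% = no signal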). Particulars: H69AR lung tumor cells viability, ATP luminescence, 72 h; at 10 µM; stronger effect = lower value.
The nature of test [4]: MRP1 drug-resistance reversers in H69AR cells – cell-based, doxorubicin co-treatment, pilot screen (AID 601). The note with it: CellTiter-Glo, 72 h, at 10 µM; for differential viability (reversal): stronger effect = higher value.
The nature of test [5]: yeast transport mutant growth inhibition pilot in 384-well plates, post-Golgi transport modulator project (AID 636; in the data active means inhibition above about 31%). Particulars: absorbance 615 nm, about 18 h, stronger effect = higher value.
The nature of test [6]: growth suppression of yeast trafficking mutant, preliminary HTS, modulators of trafficking downstream of Golgi apparatus project, 1536-format plate, OD 615 nm (AID 637; in the data active means inhibition above about 30%). Particulars: yeast transport mutant growth, absorbance 615 nm, 18 h; stronger effect = higher value.
A short description of test [7]: Her2 expression decrease, cell viability multiplex – SKBR3 breast tumor cells, AlphaScreen, ATP viability, primary screen (AID 461;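 active means Her2 level under about 52% in both replicate screens, with viability over 70% of control, limit read from the data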;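 on Her2 level: lower value means less Her2 protein in the cells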;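 on viability: percent of carrier control wells set as 100% viability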). The note with it: SKBR3 Her2 protein level, 18-24 h, measured here: SKBR3 viability, ATP luminescence, at 10 µM. A general note: Bead proximity is the source of the signal in Alpha formats.
Test [8] has as its target Receptor tyrosine-protein kinase erbB-2 (Homo sapiens) (UniProt P04626). The description is as above. The note with it: 18-24 h, at 10 µM, stronger effect = lower value.
[9] abbreviates: H69AR cells + 2 uM doxorubicin, measured here: viability with 2 uM doxorubicin, stronger effect = lower value.
Setting [10] is: H69AR cells, compound alone cytotoxicity.

Receptor tyrosine-protein kinase erbB-2 (Homo sapiens), sequence (P04626 whole entry, looked up): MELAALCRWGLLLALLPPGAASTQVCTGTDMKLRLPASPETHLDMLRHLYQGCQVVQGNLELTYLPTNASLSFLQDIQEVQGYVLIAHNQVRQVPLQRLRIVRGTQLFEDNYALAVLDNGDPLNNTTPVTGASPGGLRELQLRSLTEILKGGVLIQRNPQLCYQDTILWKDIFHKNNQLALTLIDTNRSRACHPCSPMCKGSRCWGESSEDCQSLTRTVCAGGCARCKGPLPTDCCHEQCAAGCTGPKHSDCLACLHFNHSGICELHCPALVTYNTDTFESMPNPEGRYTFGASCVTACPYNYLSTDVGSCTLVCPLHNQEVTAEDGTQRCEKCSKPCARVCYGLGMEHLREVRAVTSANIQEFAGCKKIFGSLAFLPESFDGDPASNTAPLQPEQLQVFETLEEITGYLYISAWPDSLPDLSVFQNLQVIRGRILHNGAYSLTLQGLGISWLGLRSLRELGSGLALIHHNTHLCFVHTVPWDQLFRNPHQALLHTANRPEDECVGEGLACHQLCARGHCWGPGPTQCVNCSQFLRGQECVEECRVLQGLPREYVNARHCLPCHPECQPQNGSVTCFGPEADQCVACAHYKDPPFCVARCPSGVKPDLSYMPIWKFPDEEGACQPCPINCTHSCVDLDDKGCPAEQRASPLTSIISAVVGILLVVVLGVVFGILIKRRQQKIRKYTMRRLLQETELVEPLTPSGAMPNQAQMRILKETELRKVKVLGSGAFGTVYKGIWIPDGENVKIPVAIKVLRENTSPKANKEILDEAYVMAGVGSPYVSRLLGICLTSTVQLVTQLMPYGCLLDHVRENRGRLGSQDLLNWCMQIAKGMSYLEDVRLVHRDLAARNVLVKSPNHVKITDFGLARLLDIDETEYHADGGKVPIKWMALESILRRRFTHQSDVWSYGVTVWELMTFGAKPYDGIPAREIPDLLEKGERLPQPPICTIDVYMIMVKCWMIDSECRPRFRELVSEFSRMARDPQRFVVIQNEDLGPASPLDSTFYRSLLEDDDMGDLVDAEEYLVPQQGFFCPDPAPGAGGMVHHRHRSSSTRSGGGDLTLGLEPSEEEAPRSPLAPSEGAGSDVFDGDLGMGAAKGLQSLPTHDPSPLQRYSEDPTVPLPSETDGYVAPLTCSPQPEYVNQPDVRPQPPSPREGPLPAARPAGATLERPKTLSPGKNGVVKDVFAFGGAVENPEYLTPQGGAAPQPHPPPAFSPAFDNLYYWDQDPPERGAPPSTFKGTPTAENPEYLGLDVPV

On to `COc1ccc(CC(=O)Nc2c3c(nn2-c2cccc(Cl)c2)CS(=O)C3)cc1` (stereo unspecified), for which the viability in test [1] is 111% (inactive); in test [2] it was 95.6% (inactive); in test [3], 104% (inactive); in test [4] (setting [9]), 89.5%; in test [4] (setting [10]) it was 104%. The differential viability (reversal) in test [4] (H69AR cells + 2 uM doxorubicin) is 14.5% (inactive). For the same compound, the inhibition is -2.73% (inactive) in test [5] and -1.97% (inactive) in test [6].

In the case of `CCCc1ccc(Oc2cn[nH]c2-c2ccc(O)c(C)c2O)cc1`, the viability in test [7] is 106%; in test [1], 106% (inactive); in test [4] (setting [9]) it was 34.6%; in test [4] (setting [10]), 8.33%. For the same compound, in test [8], the Her2 level is 76.5% (inactive). For the same compound, in test [4] (H69AR cells + 2 uM doxorubicin), the differential viability (reversal) was -26.3% (inactive). For the same compound, the inhibition in test [5] and in test [6] was 100% (active) in each case.

Turning to `C=C(C)COc1ccc(-c2nc(N)ncc2-c2ccc(OC)cc2)c(O)c1`, the viability in test [7] was 160%; in test [1], 160% (inactive); in test [4] (setting [9]), 31.8%; in test [4] (setting [10]), 33.2%. Also, the Her2 level in test [8] was 73% (inactive). Further, the differential viability (reversal) in test [4] (H69AR cells + 2 uM doxorubicin) was 1.44% (inactive). The figures for the inhibition in test [5] and in test [6] were -1.56% (inactive) and 7.17% (inactive), respectively.

Consider `O=C(CCCCCn1c(=S)[nH]c2cc3c(cc2c1=O)OCO3)N1CCN(Cc2ccccc2)CC1`, for which the viability is 83% in test [7], 83% (inactive) in test [1], 55.3% in test [4] (setting [9]) and 62.7% in test [4] (setting [10]). The Her2 level in test [8] was 77.5% (inactive). Also, the differential viability (reversal) in test [4] (H69AR cells + 2 uM doxorubicin) is 7.46% (inactive). Further, the values for the inhibition in test [5] and in test [6] were -4.73% (inactive) and -0.66% (inactive), respectively.

As to `CCCc1cc(-n2ccnc2)n2c(nc3ccccc32)c1C#N`, the viability is 89.5% in test [7], 89.5% (inactive) in test [1], 55.8% in test [4] (setting [9]) and 45.8% in test [4] (setting [10]). The Her2 level in test [8] is 74% (inactive). In addition, the differential viability (reversal) in test [4] (H69AR cells + 2 uM doxorubicin) was -10.1% (inactive). Further, the figures for the inhibition in test [5] and in test [6] were -3.92% (inactive) and 2.06% (inactive), respectively.

As for `C=CCn1c(SCC(=O)C(C)(C)C)nnc1-c1ccccn1`, the viability in test [1] is 88% (inactive); in test [2] it was 94.4% (inactive); in test [3], 92.2% (inactive); in test [4] (setting [9]) it was 92.6%; in test [4] (setting [10]), 92.2%. For the same compound, the differential viability (reversal) in test [4] (H69AR cells + 2 uM doxorubicin) was -0.455% (inactive). Moreover, the figures for the inhibition in test [5] and in test [6] were -7.57% (inactive) and -3.64% (inactive), respectively.

As for `C=CCN(CC=C)C(=O)Nc1cc(Cl)ccc1OC`, the viability in test [1] was 83% (inactive); in test [2], 95.3% (inactive); in test [3] it was 96.9% (inactive); in test [4] (setting [9]), 96.9%; in test [4] (setting [10]), 96.9%. Further, the differential viability (reversal) in test [4] (H69AR cells + 2 uM doxorubicin) is 0% (inactive). For the same compound, the inhibition was -8.77% (inactive) in test [5] and -3.27% (inactive) in test [6].

Regarding `c1cc2c(cc1Cn1cnnn1)OCO2`, the viability was 96% (inactive) in test [1]; 96.9% (inactive) in test [2]; 105% (inactive) in test [3]; 92.7% in test [4] (setting [9]); 105% in test [4] (setting [10]). Moreover, the differential viability (reversal) in test [4] (H69AR cells + 2 uM doxorubicin) was 12.3% (inactive). For the same compound, the inhibition in test [5] was -1.95% (inactive); in test [6], 4.26% (inactive).

Consider `COCCCn1c(=N)c(C(=O)NCC2CCCO2)cc2c(=O)n3cccc(C)c3nc21` (stereo unspecified), for which the viability was 62% (inactive) in test [1]; 93% (inactive) in test [2]; 98.7% (inactive) in test [3]; 93.3% in test [4] (setting [9]); 98.7% in test [4] (setting [10]). In addition, the differential viability (reversal) in test [4] (H69AR cells + 2 uM doxorubicin) is 5.39% (inactive). Moreover, the figures for the inhibition in test [5] and in test [6] were -6.8% (inactive) and 2.18% (inactive), respectively.

With `COc1ccc(OC)c(Nc2nc(-c3cccs3)cs2)c1`, the viability in test [1] was 82% (inactive); in test [2], 60.7% (inactive); in test [3], 76.5% (inactive); in test [4] (setting [9]) it was 84.1%; in test [4] (setting [10]), 76.5%. In addition, the differential viability (reversal) in test [4] (H69AR cells + 2 uM doxorubicin) was -7.61% (inactive). Besides, the results for the inhibition in test [5] and in test [6] were -6.71% (inactive) and 0.36% (inactive), respectively.

As to `Cc1ccccc1-n1nnc2c(=O)oc3ccccc3c21`, the viability in test [1] was 99.5% (inactive); in test [2], 64.9% (inactive); in test [3] it was 85.8% (inactive); in test [4] (setting [9]) it was 84.5%; in test [4] (setting [10]) it was 85.8%. Besides, the differential viability (reversal) in test [4] (H69AR cells + 2 uM doxorubicin) was 1.29% (inactive). For the same compound, the inhibition in test [5] is -4.47% (inactive); in test [6], 5.83% (inactive).

Regarding `N#CCc1nc2c3c4c(sc3ncn2n1)CCCC4`, the viability in test [1] was 112% (inactive); in test [2], 23.6% (active); in test [3], 86.4% (inactive); in test [4] (setting [9]), 78.1%; in test [4] (setting [10]), 86.4%. Also, the differential viability (reversal) in test [4] (H69AR cells + 2 uM doxorubicin) is 8.27% (inactive). For the same compound, the inhibition in test [5] is -5.54% (inactive); in test [6], 0.36% (inactive).
